From ChEMBL document CHEMBL4373727, “Thienopyrimidinone Derivatives That Inhibit Bacterial tRNA (Guanine37-N1)-Methyltransferase (TrmD) by Restructuring the Active Site with a Tyrosine-Flipping Mechanism” (J Med Chem, 2019)

How the values were obtained:
[1] = target: T1, tRNA (guanine-N(1)-)-methyltransferase (Pseudomonas aeruginosa (strain ATCC 15692 / DSM 22644 / CIP 104116 / JCM14847 / LMG 12228 / 1C / PRS 101 / PAO1), UniProt Q9HXQ1); experiment: Binding affinity to Pseudomonas aeruginosa tRNA (guanine(37)-N1)-methyltransferase (Leu5 to Asp25 residues) expressed in Escherichia coli BL21 (DE3) Rosetta T1R cells by surface plasmon resonance assay
T1 sequence (Q9HXQ1 whole entry): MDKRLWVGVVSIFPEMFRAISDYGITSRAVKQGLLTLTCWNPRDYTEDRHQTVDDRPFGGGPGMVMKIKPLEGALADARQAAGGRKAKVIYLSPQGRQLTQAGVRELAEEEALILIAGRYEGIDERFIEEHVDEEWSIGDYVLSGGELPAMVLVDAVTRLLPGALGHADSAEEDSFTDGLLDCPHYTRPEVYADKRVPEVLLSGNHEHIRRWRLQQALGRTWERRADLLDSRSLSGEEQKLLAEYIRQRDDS
In short: (§1)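 SPR at 25 °C. His-tagged TrmD (50 μg/mL) captured on an anti-His antibody surface (about 2200 RU), with a blank reference cell. Buffer: 50 mM Tris-HCl pH 8, 150 mM NaCl, 1 mM MgCl2, 1 mM DTT, 0.05% Tween-20. Analyte in 2-fold dilutions, injected lowest to highest at 30 μL/min, 30 s contact, 240 s dissociation. KD from steady-state affinity fit.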

[2] = target: T2, tRNA (guanine-N(1)-)-methyltransferase (Mycobacterium tuberculosis (strain ATCC 25618 / H37Rv), UniProt P9WFY7); experiment: Binding affinity to full length Mycobacterium tuberculosis tRNA (guanine(37)-N1)-methyltransferase expressed in Escherichia coli BL21 (DE3) by surface plasmon resonance assay; in short: as §1
T2 sequence (P9WFY7 whole entry): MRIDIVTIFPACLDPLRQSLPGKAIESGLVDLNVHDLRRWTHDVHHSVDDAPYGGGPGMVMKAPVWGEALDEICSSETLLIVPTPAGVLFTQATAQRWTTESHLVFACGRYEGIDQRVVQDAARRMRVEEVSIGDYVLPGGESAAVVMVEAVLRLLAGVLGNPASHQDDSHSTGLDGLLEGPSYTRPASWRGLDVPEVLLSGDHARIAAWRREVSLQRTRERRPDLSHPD

[3] = target: T3, tRNA (guanine-N(1)-)-methyltransferase (Staphylococcus aureus (strain NCTC 8325 / PS 47), UniProt Q2FZ43); experiment: Binding affinity to full length Staphylococcus aureus tRNA (guanine(37)-N1)-methyltransferase expressed in Escherichia coli BL21 (DE3) by surface plasmon resonance assay; in short: as §1
T3 sequence (Q2FZ43 whole entry): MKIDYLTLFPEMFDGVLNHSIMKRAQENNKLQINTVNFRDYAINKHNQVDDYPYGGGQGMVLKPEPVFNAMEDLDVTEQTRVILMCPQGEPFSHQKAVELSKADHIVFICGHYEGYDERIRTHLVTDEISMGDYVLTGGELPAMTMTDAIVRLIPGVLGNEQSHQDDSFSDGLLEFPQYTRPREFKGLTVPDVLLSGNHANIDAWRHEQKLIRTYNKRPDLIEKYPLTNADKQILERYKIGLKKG

[4] = target: T4, tRNA (guanine-N(1)-)-methyltransferase (Pseudomonas aeruginosa (strain ATCC 15692 / DSM 22644 / CIP 104116 / JCM14847 / LMG 12228 / 1C / PRS 101 / PAO1)) (UniProt Q9HXQ1); experiment: Binding affinity to Pseudomonas aeruginosa tRNA (guanine(37)-N1)-methyltransferase (Leu5 to Asp25 residues) expressed in Escherichia coli BL21 (DE3) Rosetta T1R cells assessed as association rate constant by surface plasmon resonance assay; in short: as §1
T4 sequence (whole entry): T1 sequence (Q9HXQ1 whole entry)

[5] = target: T5, tRNA (guanine-N(1)-)-methyltransferase (Mycobacterium tuberculosis (strain ATCC 25618 / H37Rv)) (UniProt P9WFY7); experiment: Binding affinity to full length Mycobacterium tuberculosis tRNA (guanine(37)-N1)-methyltransferase expressed in Escherichia coli BL21 (DE3) assessed as association rate constant by surface plasmon resonance assay; in short: as §1
T5 sequence (whole entry): T2 sequence (P9WFY7 whole entry)

[6] = target: T6, tRNA (guanine-N(1)-)-methyltransferase (Staphylococcus aureus (strain NCTC 8325 / PS 47)) (UniProt Q2FZ43); experiment: Binding affinity to full length Staphylococcus aureus tRNA (guanine(37)-N1)-methyltransferase expressed in Escherichia coli BL21 (DE3) assessed as association rate constant by surface plasmon resonance assay; in short: as §1
T6 sequence (whole entry): T3 sequence (Q2FZ43 whole entry)

[7] = target: T4, tRNA (guanine-N(1)-)-methyltransferase (Pseudomonas aeruginosa (strain ATCC 15692 / DSM 22644 / CIP 104116 / JCM14847 / LMG 12228 / 1C / PRS 101 / PAO1)); experiment: Binding affinity to Pseudomonas aeruginosa tRNA (guanine(37)-N1)-methyltransferase (Leu5 to Asp25 residues) expressed in Escherichia coli BL21 (DE3) Rosetta T1R cells assessed as dissociation rate constant by surface plasmon resonance assay; in short: as §1
[8] = target: T5, tRNA (guanine-N(1)-)-methyltransferase (Mycobacterium tuberculosis (strain ATCC 25618 / H37Rv)); experiment: Binding affinity to full length Mycobacterium tuberculosis tRNA (guanine(37)-N1)-methyltransferase expressed in Escherichia coli BL21 (DE3) assessed as dissociation rate constant by surface plasmon resonance assay; in short: as §1
[9] = target: T6, tRNA (guanine-N(1)-)-methyltransferase (Staphylococcus aureus (strain NCTC 8325 / PS 47)); experiment: Binding affinity to full length Staphylococcus aureus tRNA (guanine(37)-N1)-methyltransferase expressed in Escherichia coli BL21 (DE3) assessed as dissociation rate constant by surface plasmon resonance assay; in short: as §1
[10] = target: T4, tRNA (guanine-N(1)-)-methyltransferase (Pseudomonas aeruginosa (strain ATCC 15692 / DSM 22644 / CIP 104116 / JCM14847 / LMG 12228 / 1C / PRS 101 / PAO1)); experiment: Binding affinity to Pseudomonas aeruginosa tRNA (guanine(37)-N1)-methyltransferase (Leu5 to Asp25 residues) expressed in Escherichia coli BL21 (DE3) Rosetta T1R cells assessed as thermal stabilization of protein by measuring change in melting temperature at 2 mM by SYPRO orange based thermal shift assay
In short: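 Thermal shift: 4 μM TrmD with 5× SYPRO Orange and ligand in 50 mM Tris-HCl pH 8, 150 mM NaCl, 1 mM MgCl2, 1 mM DTT, 0.05% Tween-20. Buffer-only control. Heated from 25 to 95 °C in a real-time PCR instrument, and Tm taken as the unfolding midpoint. Ligand levels: SAH 2 mM, inhibitors 0.1 mM.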

Nc1ncnc2c1ncn2[C@@H]1O[C@H](CSCC[C@H](N)C(=O)O)[C@@H](O)[C@H]1O [S-ADENOSYLHOMOCYSTEINE]
Kd [1]: 5.9 µM
Kd [2]: 10.1 µM
Kd [3]: 3.3 µM
Ka [4]: 55500 M⁻¹ s⁻¹
Ka [5]: 7700 M⁻¹ s⁻¹
Ka [6]: 279000 M⁻¹ s⁻¹
Kdiss [7]: 0.326 s⁻¹
Kdiss [8]: 0.0775 s⁻¹
Kdiss [9]: 0.92 s⁻¹
ΔTm [10]: 4 to 29 °C
